Laboratory results taken from publication PMC6207247 (Clinical Pharmacology : Advances and Applications, 2018).
Entries after “also recorded” stand apart in the source; their conditions may differ.

Columns and labels:
[1] = patients with atrial fibrillation, population PK; cited from earlier work
clotting time (INR) = experiment: International normalized ratio; assay type: in vivo, human; conditions: 50 mg dose, Japanese and Caucasian
[2] = Safety and tolerability assessment; assay type: in vivo, human; conditions: for bleeding time: same subject
Outline: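 Subjects stayed in clinic ≥72 h per period and avoided alcohol, grapefruit, caffeine and fecal-occult-interfering foods up to Day 4. Safety was assessed by adverse-event review (MedDRA v8.1, by organ class, ethnic group and dose), vital signs, ECGs, physical exams, serum chemistry, liver function, blood counts, urinalysis, fecal occult blood and template-device bleeding time.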

clotting time (aPTT) = experiment: Activated partial thromboplastin time; assay type: in vivo, human; conditions: 50 mg dose
[3] = test system: clotting times and thrombin generation; experiment: Time course of pharmacodynamic measures; assay type: in vivo, human
clotting time (mPT) = experiment: Modified prothrombin time; assay type: in vivo, human; conditions: 50 mg single dose, Japanese and Caucasian
[4] = Single-dose pharmacokinetics of apixaban in plasma and urine; assay type: in vivo, human; conditions: for dose proportionality of exposure: Japanese and Caucasian; for CL renal / half-life: male, human, oral; for CL renal: plasma and urine, renal clearance; for half-life: plasma
thrombin generation = experiment: Ex vivo thrombin generation; assay type: in vivo, human; conditions: after apixaban administration, greatest change
Outline: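 For thrombin generation, the same dosing design applied, with platelet-poor plasma (double centrifugation, 2,500 g, 4°C) sampled 3, 6, 12 and 24 h postdose. Thrombin over time came from cleavage of a slow-reacting fluorogenic substrate against a paired calibration sample. Lag time, time to peak, peak thrombin and endogenous thrombin potential were derived from the curve and summarised as % change from baseline by group, dose and time.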

For COc1ccc(-n2nc(C(N)=O)c3c2C(=O)N(c2ccc(N4CCCCC4=O)cc2)CC3)cc1 [apixaban, 1-(4-methoxyphenyl)-7-oxo-6-(4-(2-oxopiperidin-1-yl)phenyl)-4,5,6,7-tetrahydro-1H-pyrazolo[3,4-c]pyridine-3-carboxamide], the “apixaban clearance lower in Japanese patients compared to the overall population” value [1] is given as 15%, the “higher exposure corresponding to the lower clearance in Japanese patients” value [1] is given as 18% and the “INR, increase from baseline” value (clotting time (INR)) is given as 50%–64%. For the same molecule, the “headache, number of subjects” value ([2]; Caucasian subjects who received apixaban) was “five”, the “subjects reporting AEs” value ([2]; Caucasian subjects who received apixaban (11)) was 91.7% and the “subjects reporting AEs” value ([2]; Japanese subjects who received apixaban (five)) was 41.7%. For the same molecule, the “intensity of reported AEs” value ([2]; all reported AEs) was “mild or moderate”, the safety and tolerability ([2]; ascending single oral doses 2.5–50 mg, Japanese and Caucasian healthy subjects) was “safe and well tolerated” and the “changes in vital signs or ECGs” value ([2]; either group) was “no clinically relevant changes”. For the same molecule, the bleeding time ([2]; 3.5 h after the 50 mg dose) was 30 min, the bleeding time ([2]; by 12 h after the 50 mg dose) was 9 min and the “total number of AEs reported” value ([2]; subjects who received apixaban (12 Japanese, 12 Caucasian)) was 32. For the same molecule, the “serious AEs or discontinuations due to AEs” value ([2]; whole study) was “no serious AEs or discontinuations due to AEs”, the “aPTT, mean maximum increase from baseline” value (clotting time (aPTT)) was ~ 25% and the “duration of pharmacodynamic effects” value ([3]; 25 and 50 mg dose panels) was greater than 24 h. For the same molecule, the “time for which changes in TG parameters and mPT were evident” value ([3]; after apixaban administration) was no less than 12 h, the “time until changes in pharmacodynamic measures were evident” value ([3]; after apixaban administration, Japanese and Caucasian) was no more than 30 min and the “time to nearing baseline values of pharmacodynamic measures” value ([3]; doses ≤10 mg) was 12 to 24 h. The “time of peak values of pharmacodynamic measures” value ([3]; postdose) was “approximately 3 h”, the “mPT, mean maximum increase from baseline” value (clotting time (mPT)) was 226%–229% and the “AUC values lower in Japanese than in Caucasian subjects” value ([4]; 50 mg dose) was 20%–22%. The “dose proportionality of exposure” value ([4]; 2.5–10 mg dose range) was “increased the dose proportionally up to 10 mg; also recorded: increased in proportion to dose”, the “point estimates and 95% CIs for dose proportionality parameter b” value ([4]; Cmax and AUC, both Japanese and Caucasian subjects, 2.5–50 mg) was less than 1 and the “dose proportionality of exposure” value ([4]; across the 2.5–50 mg dose range) was “less than proportional to dose”. The CL renal ([4]; Caucasian subjects, across doses) was 13.3 mL/min, the CL renal ([4]; Japanese subjects, across doses) was 18.3 mL/min and the half-life ([4]; mean T1/2 values across doses, Caucasian subjects, 2.5–50 mg) was 8.9 to 16.1 h. The half-life ([4]; mean T1/2 values across doses, Japanese subjects, 2.5–50 mg) was 6.1 to 8.5 h, the half-life ([4]; mean half-life, Caucasian subjects, across doses) was roughly 13 h and the half-life ([4]; mean half-life, Japanese subjects, across doses) was roughly 8 h. The “ETP, decrease from baseline” value (thrombin generation) was 49%, the “LAG, increase from baseline (up to)” value (thrombin generation) was “approximately 178%” and the “PEAK, decrease from baseline” value (thrombin generation) was 86%. The “TTP, increase from baseline (up to)” value (thrombin generation) was roughly 142%.
